# Assay results taken from ChEMBL document CHEMBL3804761, “Synthesis of a stable and orally bioavailable englerin analogue” (Bioorg Med Chem Lett, 2016).
# Experiments:
# Format in all cases: functional
# [1] = Growth inhibition of human UO31 cells incubated for 48 hrs by sulforhodamine B assay; conditions: UO-31, 48 h
# In short: (§1)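 Tested in the standard NCI 60-cell-line protocol with two-day drug exposure and a sulforhodamine B endpoint. Compounds were first screened at a single final concentration of 10 µM, reported as growth percent. They were then run as five 10-fold dilutions starting from a high concentration of 100 µM to give dose-response curves.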
# NCI-H522 = experiment: Growth inhibition of human NCI-H522 cells assessed as cell growth at 10 uM incubated for 48 hrs by sulforhodamine B assay relative to control; conditions: NCI-H522, 48 h, read-out: Activity
# In short: (§2)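 Run in the standard NCI 60-cell-line screen. Cells were exposed to drug for two days, and the read-out was sulforhodamine B staining. Compound was tested at a single final concentration of 10 µM in every line, and results are reported as growth percent.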
# [2] = Growth inhibition of human IGROV1 cells assessed as cell growth at 10 uM incubated for 48 hrs by sulforhodamine B assay relative to control; conditions: IGROV-1, 48 h, read-out: Activity; in short: as §2
# U-251 = experiment: Growth inhibition of human U251 cells assessed as cell growth at 10 uM incubated for 48 hrs by sulforhodamine B assay relative to control; conditions: U-251, 48 h, read-out: Activity
# In short: (§3)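 NCI 60-cell line standard protocol, one-dose screen: single final concentration 10 µM, 2-day drug exposure, sulforhodamine B (SRB) endpoint; read-out is growth percent relative to untreated control.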
# [3] = Growth inhibition of human OVCAR3 cells incubated for 48 hrs by sulforhodamine B assay; conditions: OVCAR-3, 48 h
# In short: (§4)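 NCI 60-cell-line panel, standard protocol. Cells exposed to compound for two days, growth read by sulforhodamine B staining. Tested at five 10-fold dilutions, top concentration 100 µM, to give dose-response curves.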
# SN12C [4] = experiment: Growth inhibition of human SN12C cells assessed as cell growth at 10 uM incubated for 48 hrs by sulforhodamine B assay relative to control; conditions: read-out: Activity; in short: as §2
# [5] = Growth inhibition of human COLO205 cells incubated for 48 hrs by sulforhodamine B assay; conditions: COLO 205, 48 h; in short: as §4
# MCF7 = experiment: Growth inhibition of human MCF7 cells incubated for 48 hrs by sulforhodamine B assay; conditions: MCF7, 48 h; in short: as §4
# SN12C [6] = experiment: Growth inhibition of human SN12C cells incubated for 48 hrs by sulforhodamine B assay; in short: as §1
# SR = experiment: Growth inhibition of human SR cells assessed as cell growth at 10 uM incubated for 48 hrs by sulforhodamine B assay relative to control; conditions: read-out: Activity; in short: as §2
# [7] = Growth inhibition of human Hs 578T cells incubated for 48 hrs by sulforhodamine B assay
# NCI-H322M = experiment: Growth inhibition of human NCI-H322M cells assessed as cell growth at 10 uM incubated for 48 hrs by sulforhodamine B assay relative to control; conditions: read-out: Activity; in short: as §2
# SK-MEL-28 = experiment: Growth inhibition of human SK-MEL-28 cells assessed as cell growth at 10 uM incubated for 48 hrs by sulforhodamine B assay relative to control; conditions: SK-MEL-28, 48 h, read-out: Activity; in short: as §2
# [8] = Growth inhibition of human UACC62 cells incubated for 48 hrs by sulforhodamine B assay; conditions: UACC-62, 48 h; in short: as §1
# SK-MEL-2 = experiment: Growth inhibition of human SK-MEL-2 cells incubated for 48 hrs by sulforhodamine B assay; conditions: SK-MEL-2, 48 h; in short: as §4
# M14 = experiment: Growth inhibition of human M14 cells incubated for 48 hrs by sulforhodamine B assay; conditions: M14, 48 h; in short: as §4
# [9] = Growth inhibition of human TK10 cells incubated for 48 hrs by sulforhodamine B assay; conditions: TK-10, 48 h; in short: as §1
# K562 = experiment: Growth inhibition of human K562 cells assessed as cell growth at 10 uM incubated for 48 hrs by sulforhodamine B assay relative to control; conditions: K562, 48 h, read-out: Activity; in short: as §2
# [10] = Growth inhibition of human RXF393 cells assessed as cell growth at 10 uM incubated for 48 hrs by sulforhodamine B assay relative to control; conditions: RXF 393, 48 h, read-out: Activity; in short: as §2
# [11] = Growth inhibition of human HCT15 cells incubated for 48 hrs by sulforhodamine B assay; conditions: HCT-15, 48 h; in short: as §4
# 786-0 = experiment: Growth inhibition of human 786-0 cells assessed as cell growth at 10 uM incubated for 48 hrs by sulforhodamine B assay relative to control; conditions: 786-0, 48 h, read-out: Activity; in short: as §2
# [12] = Growth inhibition of human UO31 cells assessed as cell growth at 10 uM incubated for 48 hrs by sulforhodamine B assay relative to control; conditions: UO-31, 48 h, read-out: Activity; in short: as §3
# [13] = Growth inhibition of human SNB19 cells assessed as cell growth at 10 uM incubated for 48 hrs by sulforhodamine B assay relative to control; conditions: SNB-19, 48 h, read-out: Activity; in short: as §2
# [14] = Growth inhibition of human MOLT4 cells incubated for 48 hrs by sulforhodamine B assay; conditions: MOLT-4, 48 h; in short: as §4
# [15] = Growth inhibition of human DU145 cells assessed as cell growth at 10 uM incubated for 48 hrs by sulforhodamine B assay relative to control; conditions: DU-145, 48 h, read-out: Activity; in short: as §2
# Malme-3M = experiment: Growth inhibition of human MALME-3M cells assessed as cell growth at 10 uM incubated for 48 hrs by sulforhodamine B assay relative to control; conditions: read-out: Activity; in short: as §2
# NCI-H23 = experiment: Growth inhibition of human NCI-H23 cells incubated for 48 hrs by sulforhodamine B assay; conditions: NCI-H23, 48 h; in short: as §4
# ACHN = experiment: Growth inhibition of human ACHN cells incubated for 48 hrs by sulforhodamine B assay; in short: as §4
# [16] = Growth inhibition of human SKOV3 cells incubated for 48 hrs by sulforhodamine B assay; conditions: SK-OV-3, 48 h; in short: as §1
# [17] = Growth inhibition of human BT549 cells incubated for 48 hrs by sulforhodamine B assay; conditions: BT-549, 48 h; in short: as §4
# [18] = read-out: pLC50 (the source's name) (converted)
structure (smiles),measurement,setting,value
CC(C)[C@@]12C[C@@H](NC(=O)CO)[C@@](C)(O1)[C@@H]1CC[C@@H](C)[C@H]1[C@@H]2OC(=O)/C=C/c1ccccc1,GI50,[1],6.17 µM
same,CC50,[1]; [18],> 50.1 µM
same,TGI,[1]; read-out: pTGI (converted),> 50.1 µM
same,growth at 10 µM,NCI-H522,76.9%
same,growth at 10 µM,[2],106%
same,growth at 10 µM,U-251,92.3%
same,GI50,[3],14.8 µM
same,LC50,[3],> 50.1 µM
same,TGI,[3]; read-out: pTGI (converted),49 µM
same,growth at 10 µM,SN12C [4],48.8%
same,GI50,[5],10.7 µM
same,CC50,[5]; [18],> 50.1 µM
same,TGI,[5]; read-out: pTGI (converted),26.3 µM
same,GI50,MCF7,14.5 µM
same,CC50,MCF7; [18],> 50.1 µM
same,TGI,MCF7; read-out: pTGI (converted),> 50.1 µM
same,GI50,SN12C [6],10.7 µM
same,CC50,SN12C [6]; [18],> 50.1 µM
same,TGI,SN12C [6]; read-out: pTGI (converted),> 50.1 µM
same,growth at 10 µM,SR,79.1%
same,GI50,[7]; read-out: GI50,0.832 µM
same,GI50,[7]; read-out: pGI50 (converted),0.832 µM
same,CC50,[7]; [18],> 50.1 µM
same,TGI,[7]; read-out: pTGI (converted),3.39 µM
same,growth at 10 µM,NCI-H322M,77.8%
same,growth at 10 µM,SK-MEL-28,112%
same,GI50,[8],15.1 µM
same,"LC50 (lethal concentration, 50% net cell kill)",[8],> 50.1 µM
same,TGI,[8]; read-out: pTGI (converted),> 50.1 µM
same,GI50,SK-MEL-2,14.8 µM
same,LC50,SK-MEL-2,> 50.1 µM
same,TGI,SK-MEL-2; read-out: pTGI (converted),37.2 µM
same,GI50,M14,16.6 µM
same,LC50,M14,> 50.1 µM
same,TGI,M14; read-out: pTGI (converted),> 50.1 µM
same,GI50,[9],28.8 µM
same,CC50,[9]; [18],> 50.1 µM
same,TGI,[9]; read-out: pTGI (converted),> 50.1 µM
same,growth at 10 µM,K562,86.6%
same,growth at 10 µM,[10],63.3%
same,GI50,[11],16.6 µM
same,LC50,[11],> 50.1 µM
same,TGI,[11]; read-out: pTGI (converted),> 50.1 µM
same,growth at 10 µM,786-0,73.1%
same,growth at 10 µM,[12],57.2%
same,growth at 10 µM,[13],103%
same,GI50,[14],15.8 µM
same,LC50,[14],> 50.1 µM
same,TGI,[14]; read-out: pTGI (converted),> 50.1 µM
same,growth at 10 µM,[15],110%
same,growth at 10 µM,Malme-3M,95.2%
same,GI50,NCI-H23,14.8 µM
same,LC50,NCI-H23,> 50.1 µM
same,TGI,NCI-H23; read-out: pTGI (converted),> 50.1 µM
same,GI50,ACHN,3.98 µM
same,LC50 (concentration killing 50% of cells),ACHN,> 50.1 µM
same,TGI,ACHN; read-out: pTGI (converted),35.5 µM
same,GI50,[16],> 50.1 µM
same,LC50,[16],> 50.1 µM
same,TGI,[16]; read-out: pTGI (converted),> 50.1 µM
same,GI50,[17],6.92 µM
same,CC50,[17]; [18],> 50.1 µM
same,TGI,[17]; read-out: pTGI (converted),25.1 µM
